# Experimental data taken from ChEMBL document CHEMBL3351339, “Delineation of the role of glycosylation in the cytotoxic properties of quercetin using novel assays in living vertebrates” (J Nat Prod, 2014).
# The source made the active and inactive calls. The rule behind the calls is not given here.
# Experiments:
# Cancer cell lines [1] = experiment: Antitumor activity against human HCT116 cells xenografted in 48 hpf zebrafish embryo assessed as inhibition of cancer cell proliferation at 80 uM treated for 4 days; format: functional, cell-based
# Method in brief: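 HCT116 cells labelled with 2 μg/mL DiI were injected into the yolk sac of 48 hpf embryos. Embryos were held singly in E3 without methylene blue with compound (80 μM), 10 μM API-H7 as positive control or DMSO, at 31 °C for 96 h, 8 per group. Larvae were dissociated with collagenase/dispase for 2 h at 37 °C, fixed in paraformaldehyde, and fluorescent cells counted by microscopy. Two independent assays.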
# HCT-116 [2] = experiment: Cytotoxicity against human HCT116 cells at 1.25 to 20 uM after 96 hrs by MTT assay; format: functional, cell-based
# Method in brief: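 HCT116 cells in DMEM with 10% FBS, seeded at 4 × 10^3 per well and left overnight at 37 °C. Treated in 1% FBS–DMEM for 96 h, then MTT for 3 h. Formazan dissolved in DMSO, absorbance read at 570 nm. DMSO vehicle control. Two independent assays, mean ± SD.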
# [3] = Drug metabolism assessed as zebrafish intestinal beta-glucosidase-mediated formation of quercetin at 80 uM after 2.5 hrs by resorufin-beta-D-glucopyranoside-based fluorescence assay; format: ADME, Danio rerio
# Method in brief: (§1)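 Larvae at 7 dpf (24 per well) were incubated in E3 without methylene blue with Res-β-Glc probe at 400 μM, with or without 80 μM compound, for 2.5 h at 31 °C, then washed. Larvae showing reduced fluorescence against probe-alone larvae were counted by microscopy (n = 3, SD). Lysates were also read at ex 570/em 610 nm.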
# Danio rerio [4] = species on record: Danio rerio; experiment: Teratogenic effect in zebrafish assessed as slow heartbeat at 160 uM after 72 hrs by microscopy; format: organism-based; conditions: in vivo
# Method in brief: (§2)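 Fertilized eggs were exposed from the eight-cell stage, 8 per well, at 31 °C for 72 h. Development, malformations and survival were then recorded by microscopy.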
# beta-glucosidase = experiment: (§3) Drug metabolism assessed as zebrafish intestinal beta-glucosidase-mediated deglycosylation of compound at 80 uM after 2.5 hrs by resorufin-beta-D-glucopyranoside-based fluorescence assay; format: ADME, Danio rerio; conditions: zebrafish intestinal beta-glucosidase, probe resorufin-beta-D-glucopyranoside, read-out: Drug metabolism; method in brief: as §1
# [5] = Drug metabolism assessed as zebrafish intestinal beta-glucosidase-mediated formation of quercetin after 2.5 hrs by resorufin-beta-D-glucopyranoside-based fluorescence assay; format: ADME, Danio rerio; method in brief: as §1
# Danio rerio [6] = species on record: Danio rerio; experiment: Teratogenic effect in zebrafish assessed as abnormal development of yolk sac at 160 uM after 72 hrs by microscopy; format: toxicity, organism-based; conditions: in vivo; method in brief: as §2
# HCT-116 [7] = experiment: Induction of apoptosis in human HCT116 cells assessed as PARP cleavage at 20 uM after 72 hrs by immunoblotting; format: functional, cell-based
# Method in brief: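 HCT116 cells were treated with 20 μM compound for 72 h and lysed in ice-cold buffer with PMSF and protease inhibitors. Protein in the cleared supernatant was measured by BCA, and PARP cleavage was detected by western blot with actin as reference.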
# Danio rerio [8] = species on record: Danio rerio; experiment: Teratogenic effect in zebrafish assessed as developmental toxicity at 40 to 80 uM after 72 hrs by microscopy; format: organism-based; conditions: in vivo; method in brief: as §2
# Danio rerio [9] = species on record: Danio rerio; experiment: Teratogenic effect in zebrafish assessed as abnormal head at 160 uM after 72 hrs by microscopy; format: organism-based; conditions: in vivo; method in brief: as §2
# Danio rerio [10] = species on record: Danio rerio; experiment: Teratogenic effect in zebrafish assessed as abnormal heart at 160 uM after 72 hrs by microscopy; format: organism-based; conditions: in vivo; method in brief: as §2
# Danio rerio [11] = experiment: Teratogenic effect in zebrafish assessed as heart sac edema at 160 uM after 72 hrs by microscopy; format: organism-based; conditions: in vivo; method in brief: as §2
# Cancer cell lines [12] = experiment: Antitumor activity against human HCT116 cells xenografted in 48 hpf zebrafish embryo assessed as inhibition of cancer cell proliferation compound treated for 4 days; format: functional, cell-based
# Danio rerio [13] = species on record: Danio rerio; experiment: Teratogenic effect in zebrafish assessed as skeletal deformities at 160 uM after 72 hrs by microscopy; format: organism-based; conditions: in vivo; method in brief: as §2
# Danio rerio [14] = species on record: Danio rerio; experiment: Teratogenic effect in zebrafish assessed as delayed hatching at 160 uM after 72 hrs by microscopy; format: organism-based; conditions: in vivo; method in brief: as §2
# [15] = as §3; format: ADME, Danio rerio; conditions: 2.5 h, 80 µM; method in brief: as §1
Compound,Activity (Cancer cell lines [1]),Activity (HCT-116 [2]),Drug metabolism [3],Activity (Danio rerio [4]),"metabolised at 2.5 h, 80 µM (beta-glucosidase) [%]",Drug metabolism [5],Activity (Danio rerio [6]),Activity (HCT-116 [7]),Activity (Danio rerio [8]),Activity (Danio rerio [9]),Activity (Danio rerio [10]),Activity (Danio rerio [11]),Activity (Cancer cell lines [12]),Activity (Danio rerio [13]),Activity (Danio rerio [14]),Drug metabolism [15]
C[C@@H]1O[C@@H](Oc2c(-c3ccc(O)c(O)c3)oc3cc(O)cc(O)c3c2=O)[C@H](O)[C@H](O)[C@H]1O,inactive,Active,–,–,–,–,–,–,–,–,–,–,–,–,–,–
O=c1c(O[C@@H]2O[C@H](CO)[C@H](O)[C@H](O)[C@H]2O)c(-c2ccc(O)c(O)c2)oc2cc(O)cc(O)c12,inactive,Active,–,–,–,–,–,–,–,–,–,–,–,–,–,–
O=c1c(O[C@@H]2O[C@H](CO)[C@@H](O)[C@H](O)[C@H]2O)c(-c2ccc(O)c(O)c2)oc2cc(O)cc(O)c12 [ISOQUERCETIN],Active,Active,metabolite_detected,Non-toxic,57,Dose-dependent effect,Non-toxic,Active,Non-toxic,Non-toxic,Non-toxic,Non-toxic,Dose-dependent effect,Non-toxic,Non-toxic,–
O=c1c(O)c(-c2ccc(O)c(O)c2)oc2cc(O)cc(O)c12 [QUERCETIN],Active,Active,–,Non-toxic,–,–,Non-toxic,Active,Non-toxic,Non-toxic,Non-toxic,Non-toxic,–,Non-toxic,Non-toxic,metabolite_notdetected
O=c1c(O)c(-c2ccc(O[C@@H]3O[C@H](CO)[C@@H](O)[C@H](O)[C@H]3O)c(O)c2)oc2cc(O)cc(O)c12 [SPIRAEOSIDE],inactive,Active,–,31.25%,45,–,31.25%,Active,Non-toxic,31.25%,31.25%,31.25%,–,31.25%,31.25%,–
